Reference: ChEMBL document CHEMBL1122111, “Allergenic alpha-methylene-gamma-butyrolactones. Stereospecific syntheses of (+)- and (-)-gamma-methyl-alpha-methylene-gamma-butyrolactones. A study of the specificity of (+) and (-) enantiomers in inducing allergic contact dermatitis” (1982)
Several values for one entry are separate records, joined by “and”; a condition that tells them apart may be missing. Equal values may be shown once.

Key:
Format in all cases: functional
Cavia porcellus [1] = organism: Cavia porcellus; test: Tested for its effect on guinea pigs sensitized with (+/-)-5-Methyl-3-methylene-dihydro-furan-2-one,number of animals showing no reaction
Method in brief: (§1)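 Female albino Hartley guinea pigs (250–300 g), sensitized by three intradermal nuchal injections of 0.1 mL on alternate days. The emulsion was 1:1 FCA/saline with 10% racemate (5% of each antipode). After 2 weeks rest, 0.25 mL of 1% or 2% methylene chloride solution was applied to a 2-cm2 area. Reactions were scored 0–3 every 24 h; av = summed scores/animals.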

Cavia porcellus [2] = organism: Cavia porcellus; test: Tested for its effect on guinea pigs sensitized with (+/-)-5-Methyl-3-methylene-dihydro-furan-2-one number of animals showing erythema and swelling of the test area; method in brief: as §1
Cavia porcellus [3] = organism: Cavia porcellus; test: Tested for its effect on guinea pigs sensitized with (S)5-Methyl-3-methylene-dihydro- furan-2-one number of animals showing no reaction
Method in brief: (§2)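 Albino female Hartley guinea pigs (250-300 g) got three 0.1 mL intradermal nuchal injections on alternate days of 1:1 FCA-saline emulsion with 5% enantiomer. After 2 weeks rest, 0.25 mL of 1% (enantiomers) or 1% or 2% (racemate) in methylene chloride was applied to a 2-cm2 area. Erythema/swelling scored 0-3 every 24 h; average = summed scores/animals.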

Cavia porcellus [4] = organism: Cavia porcellus; test: Tested for its effect on guinea pigs sensitized with (S)5-Methyl-3-methylene-dihydro- furan-2-onenumber of animals showing erythema covering the whole test area; method in brief: as §2
Cavia porcellus [5] = organism: Cavia porcellus; test: Tested for its effect on guinea pigs sensitized with (S)5-Methyl-3-methylene-dihydro- furan-2-one number of animals showing erythema covering the part of the test area; method in brief: as §2
Cavia porcellus [6] = organism: Cavia porcellus; test: Tested for its effect on guinea pigs sensitized with (R)-5-Methyl-3-methylene -dihydro -furan-2-one, Number of sensitive animals out of 8 tested
Method in brief: (§3)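 Female albino Hartley guinea pigs (250–300 g) received three 0.1-mL intradermal nuchal injections on alternate days of a 1:1 FCA/saline emulsion with 5% (+)-enantiomer. After 2 weeks rest, 0.25 mL of 1% or 2% methylene chloride solution was deposited on a 2-cm2 circle and read every 24 h. Erythema/swelling was scored 0–3; av = summed intensities divided by animal number.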

Cavia porcellus [7] = organism: Cavia porcellus; test: Tested for its effect on guinea pigs sensitized with (R)-5-Methyl-3-methylene -dihydro -furan-2-one,av is calculated by adding the test intensity and divided by the number of animals; method in brief: as §3
Cavia porcellus [8] = organism: Cavia porcellus; test: Tested for its effect on guinea pigs sensitized with (R)-5-Methyl-3-methylene -dihydro -furan-2-one, number of animals showing erythema and swelling of the test area; method in brief: as §3
Cavia porcellus [9] = organism: Cavia porcellus; test: Tested for its effect on guinea pigs sensitized with (R)-5-Methyl-3-methylene -dihydro -furan-2-one,number of animals showing erythema covering the whole test area; method in brief: as §2
Cavia porcellus [10] = organism: Cavia porcellus; test: Tested for its effect on guinea pigs sensitized with (S)5-Methyl-3-methylene-dihydro- furan-2-one,av is calculated by adding the test intensity and divided by the number of animals; method in brief: as §2
Cavia porcellus [11] = organism: Cavia porcellus; test: Tested for its effect on guinea pigs sensitized with (+/-)-5-Methyl-3-methylene-dihydro-furan-2-one, Number of sensitive animals out of 8 tested; method in brief: as §1
Cavia porcellus [12] = organism: Cavia porcellus; test: Tested for its effect on guinea pigs sensitized with (S)5-Methyl-3-methylene-dihydro- furan-2-one; Number of sensitive animals out of 8 tested; method in brief: as §2
Cavia porcellus [13] = organism: Cavia porcellus; test: Tested for its effect on guinea pigs sensitized with (+/-)-5-Methyl-3-methylene-dihydro-furan-2-one,number of animals showing erythema covering the whole test area; method in brief: as §1
Cavia porcellus [14] = organism: Cavia porcellus; test: Tested for its effect on guinea pigs sensitized with (S)5-Methyl-3-methylene-dihydro- furan-2-one number of animals showing erythema and swelling of the test area.; method in brief: as §2
Cavia porcellus [15] = organism: Cavia porcellus; test: Tested for its effect on guinea pigs sensitized with (+/-)-5-Methyl-3-methylene-dihydro-furan-2-one, av is calculated by adding the test intensity and divided by the number of animals; method in brief: as §1
Cavia porcellus [16] = organism: Cavia porcellus; test: Tested for its effect on guinea pigs sensitized with (+/-)-5-Methyl-3-methylene-dihydro-furan-2-one,number of animals showing erythema covering the part of the test area; method in brief: as §1
Cavia porcellus [17] = organism: Cavia porcellus; test: Tested for its effect on guinea pigs sensitized with (R)-5-Methyl-3-methylene -dihydro -furan-2-one,number of animals showing erythema covering the part of the test area; method in brief: as §2
Cavia porcellus [18] = organism: Cavia porcellus; test: Tested for its effect on guinea pigs sensitized with (R)-5-Methyl-3-methylene -dihydro -furan-2-one,number of animals showing no reaction; method in brief: as §2
Cavia porcellus [19] = organism: Cavia porcellus; test: Tested for effect on guinea pigs sensitized with (+/-)-5-Methyl-3- methylene-dihydro-furan-2-one; Number of sensitive animals; method in brief: as §1
Cavia porcellus [20] = organism: Cavia porcellus; test: Tested for effect on guinea pigs sensitized with (S)5-Methyl-3- methylene-dihydro-furan-2-one and av is calculated by adding the test intensity and divided by the number of animals
Method in brief: (§4)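 Sensitization: female albino Hartley guinea pigs (250–300 g) were given three alternate-day 0.1-mL intradermal nuchal injections of 1:1 FCA/saline emulsion containing 5% (−)-enantiomer. Challenge after 2 weeks rest used 0.25 mL of 1% or 2% methylene chloride solution on a 2-cm2 area, read every 24 h. The scale was 0 (none) to 3 (erythema/swelling beyond area); av = summed scores/animals.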

Cavia porcellus [21] = organism: Cavia porcellus; test: Tested for effect on guinea pigs sensitized with (S)5-Methyl-3- methylene-dihydro-furan-2-one and number of animals showing no reaction; method in brief: as §4
Cavia porcellus [22] = organism: Cavia porcellus; test: Tested for effect on guinea pigs sensitized with (R)5-Methyl-3- methylene-dihydro-furan-2-one and av is calculated by adding the test intensity and divided by the number of animals; method in brief: as §3
Cavia porcellus [23] = organism: Cavia porcellus; test: Tested for effect on guinea pigs sensitized with (+/-)-5-Methyl-3- methylene-dihydro-furan-2-one; Number of sensitive animals out of 8 tested; method in brief: as §1
Cavia porcellus [24] = organism: Cavia porcellus; test: Tested for effect on guinea pigs sensitized with (R)-5-Methyl-3-methylene-dihydro-furan-2-one; Number of sensitive animals out of 8 tested; method in brief: as §3
Cavia porcellus [25] = organism: Cavia porcellus; test: Tested for effect on guinea pigs sensitized with (+/-)-5-Methyl-3- methylene-dihydro-furan-2-one and number of animals showing erythema covering the whole test area; method in brief: as §1
Cavia porcellus [26] = organism: Cavia porcellus; test: Tested for effect on guinea pigs sensitized with (S)5-Methyl-3- methylene-dihydro-furan-2-one and number of animals showing erythema covering the whole test area; method in brief: as §4
Cavia porcellus [27] = organism: Cavia porcellus; test: Tested for effect on guinea pigs sensitized with (R)5-Methyl-3- methylene-dihydro-furan-2-one; Number of sensitive animals out of 8 tested; method in brief: as §3
Cavia porcellus [28] = organism: Cavia porcellus; test: Tested for effect on guinea pigs sensitized with (+/-)-5-Methyl-3- methylene-dihydro-furan-2-one and number of animals showing no reaction; method in brief: as §1
Cavia porcellus [29] = organism: Cavia porcellus; test: Tested for effect on guinea pigs sensitized with (+/-)-5-Methyl-3- methylene-dihydro-furan-2-one and number of animals showing erythema covering the part of the test area; method in brief: as §1
Cavia porcellus [30] = organism: Cavia porcellus; test: Tested for effect on guinea pigs sensitized with (S)5-Methyl-3 -methylene-dihydro-furan-2-one and number of animals showing erythema covering the whole test area; method in brief: as §4
Cavia porcellus [31] = organism: Cavia porcellus; test: Tested for effect on guinea pigs sensitized with (+/-)-5-Methyl-3- methylene-dihydro-furan-2-one and av is calculated by adding the test intensity and divided by the number of animals; method in brief: as §1
Cavia porcellus [32] = organism: Cavia porcellus; test: Tested for effect on guinea pigs sensitized with (R)5-Methyl-3- methylene-dihydro-furan-2-one and number of animals showing erythema covering the part of the test area; method in brief: as §3
Cavia porcellus [33] = organism: Cavia porcellus; test: Tested for effect on guinea pigs sensitized with (R)5-Methyl-3- methylene-dihydro-furan-2-one and number of animals showing erythema covering the whole test area; method in brief: as §3
Cavia porcellus [34] = organism: Cavia porcellus; test: Tested for effect on guinea pigs sensitized with (R)5-Methyl-3 -methylene-dihydro-furan-2-one and number of animals showing erythema covering the part of the test area; method in brief: as §3
Cavia porcellus [35] = organism: Cavia porcellus; test: Tested for effect on guinea pigs sensitized with (S)5-Methyl-3- methylene-dihydro-furan-2-one; Number of sensitive animals out of 8 tested; method in brief: as §4
Cavia porcellus [36] = organism: Cavia porcellus; test: Tested for effect on guinea pigs sensitized with (+/-)-5-Methyl-3- methylene-dihydro-furan-2-one and number of animals showing erythema and swelling of the test area; method in brief: as §1
Cavia porcellus [37] = organism: Cavia porcellus; test: Tested for effect on guinea pigs sensitized with (R)5-Methyl-3 -methylene-dihydro-furan-2-one and number of animals showing erythema covering the whole test area; method in brief: as §3

## C=C1C[C@H](C)OC1=O
Cavia porcellus [1]
  Skin tests intensity: 0
Cavia porcellus [2]
  Skin tests intensity: 6
Cavia porcellus [3]
  Skin tests intensity: 0
Cavia porcellus [4]
  Skin tests intensity: 7
Cavia porcellus [5]
  Skin tests intensity: 1
Cavia porcellus [6]
  No. of sensitive animals: 5
Cavia porcellus [7]
  av: 0.4
Cavia porcellus [8]
  Skin tests intensity: 0
Cavia porcellus [9]
  Skin tests intensity: 2
Cavia porcellus [10]
  av: 0.9
Cavia porcellus [11]
  No. of sensitive animals: 8
Cavia porcellus [12]
  No. of sensitive animals: 8
Cavia porcellus [13]
  Skin tests intensity: 2
Cavia porcellus [14]
  Skin tests intensity: 0
Cavia porcellus [15]
  av: 1.8
Cavia porcellus [16]
  Skin tests intensity: 0
Cavia porcellus [17]
  Skin tests intensity: 3
Cavia porcellus [18]
  Skin tests intensity: 3

## C=C1CC(C)OC1=O (configuration not stated)
Cavia porcellus [19]
  No. of sensitive animals: 8
Cavia porcellus [20]
  av: 1.9 and 0.9
Cavia porcellus [21]
  Skin tests intensity: 0
Cavia porcellus [22]
  av: 1.8 and 0.7
Cavia porcellus [23]
  No. of sensitive animals: 8
Cavia porcellus [24]
  No. of sensitive animals: 8
Cavia porcellus [25]
  Skin tests intensity: 2 and 4
Cavia porcellus [26]
  Skin tests intensity: 7
Cavia porcellus [27]
  No. of sensitive animals: 6
Cavia porcellus [28]
  Skin tests intensity: 0
Cavia porcellus [29]
  Skin tests intensity: 0
Cavia porcellus [30]
  Skin tests intensity: 1
Cavia porcellus [31]
  av: 1.8 and 1.5
Cavia porcellus [32]
  Skin tests intensity: 1
Cavia porcellus [33]
  Skin tests intensity: 5
Cavia porcellus [34]
  Skin tests intensity: 0
Cavia porcellus [35]
  No. of sensitive animals: 8
Cavia porcellus [36]
  Skin tests intensity: 6 and 4
Cavia porcellus [37]
  Skin tests intensity: 2
